Results taken from ChEMBL document CHEMBL1955756, “Design and synthesis of novel sulfonamide-containing bradykinin hB(2) receptor antagonists. Synthesis and structure-relationships of α,α-tetrahydropyranylglycine” (Bioorg Med Chem, 2012).
The source made the active and inactive calls. The calls are words filed in the database; no cut-off is given here.

What follows are compounds tested against T1, B2 bradykinin receptor (Homo sapiens, UniProt P30411) (assay: Antagonist activity at human bradykinin B2 receptor expressed in dhfr-deficient CHO cells assessed as inhibition of bradykinin-induced inositol monophosphate accumulation preincubated for 15 mins prior bradykinin induction measured after 40 mins by liquid scintillation spectrometry). Settings: read-out: pA2 (converted).
T1 sequence (P30411 whole entry): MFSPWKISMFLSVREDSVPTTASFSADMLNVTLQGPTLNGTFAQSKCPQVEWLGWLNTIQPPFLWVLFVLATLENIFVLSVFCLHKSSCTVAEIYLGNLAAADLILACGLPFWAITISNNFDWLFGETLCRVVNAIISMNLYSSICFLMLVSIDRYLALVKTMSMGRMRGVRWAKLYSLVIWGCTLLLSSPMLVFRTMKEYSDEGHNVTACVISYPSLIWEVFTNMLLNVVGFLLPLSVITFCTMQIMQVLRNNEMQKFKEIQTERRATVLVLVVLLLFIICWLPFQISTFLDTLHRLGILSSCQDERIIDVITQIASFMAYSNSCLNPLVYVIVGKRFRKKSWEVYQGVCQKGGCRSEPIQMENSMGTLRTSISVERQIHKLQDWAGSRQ
Format: functional, cell-based
Method in brief: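 CHOdhfr-/hB2R cells (1.8×10^5/well) plated overnight at 37 °C, labelled 24 h with myo-[3H]inositol (1 uCi/well). Antagonist pre-incubation 15 min, then BK 1×10^-11 to 1×10^-5 M for 40 min at 37 °C in Hepes pH 7.4 buffer with 25 mM LiCl. IP1 radioactivity by liquid scintillation. Agonist curves fitted for EC50; pA2 = log(CR−1) − log[antagonist].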

Kb | SMILES
0.794 nM | Cc1cc(C)c2cccc(OCc3c(Cl)ccc(S(=O)(=O)NC4(C(=O)N5CCN(CCCCCC[N+](C)(C)C)CC5)CCOCC4)c3Cl)c2n1
0.398 nM | Cc1cc(C)c2cccc(OCc3c(Cl)ccc(S(=O)(=O)NC4(C(=O)N5CCN(C(=O)[C@@H](N)CCCCN)CC5)CCOCC4)c3Cl)c2n1
0.398 nM | Cc1cc(C)c2cccc(OCc3c(Cl)ccc(S(=O)(=O)NC4(C(=O)N5CCN(C(=O)[C@@H](N)CCCC[N+](C)(C)C)CC5)CCOCC4)c3Cl)c2n1
1.26 nM | Cc1cc(C)c2cccc(OCc3c(Cl)ccc(S(=O)(=O)NC4(C(=O)N5CCN(C(=O)CCCCCC[N+](C)(C)C)CC5)CCOCC4)c3Cl)c2n1
5.01 nM | Cc1cc(C)c2cccc(OCc3c(Cl)ccc(S(=O)(=O)NC4(C(=O)N5CC[N+]6(CC5)CC[N+](C)(C)CC6)CCOCC4)c3Cl)c2n1
0.479 nM | Cc1cc(C)c2cccc(OCc3c(Cl)ccc(S(=O)(=O)NC4(C(=O)N5CCN(C(=O)CCCCN)CC5)CCOCC4)c3Cl)c2n1
0.724 nM | Cc1cc(C)c2cccc(OCc3c(Cl)ccc(S(=O)(=O)NC4(C(=O)N5CCN(C(=O)[C@@H](N)CCCN)CC5)CCOCC4)c3Cl)c2n1
2.51 nM | Cc1cc(C)c2cccc(OCc3c(Cl)ccc(S(=O)(=O)NC4(C(=O)N5CCC(CNCC[N+](C)(C)C)CC5)CCOCC4)c3Cl)c2n1
0.123 nM | Cc1cc(C)c2cccc(OCc3c(Cl)ccc(S(=O)(=O)NC4(C(=O)N5CCN(C(=O)[C@@H](N)CCCN(C)C)CC5)CCOCC4)c3Cl)c2n1
5.01 nM | Cc1cc(C)c2cccc(OCc3c(Cl)ccc(S(=O)(=O)NC4(C(=O)N5CCC(C[N+](C)(C)C)CC5)CCOCC4)c3Cl)c2n1
2 nM | Cc1cc(C)c2cccc(OCc3c(Cl)ccc(S(=O)(=O)NC4(C(=O)N5CC[N+](C)(CCCC[N+](C)(C)C)CC5)CCOCC4)c3Cl)c2n1

These compounds were tested against T2, B1 bradykinin receptor (Homo sapiens, UniProt P46663) (assay: Displacement of [3H][desArg9]Lys-Bradykinin from human bradykinin B1 receptor expressed in CHO cells). Settings: not given.
T2 sequence (P46663 whole entry): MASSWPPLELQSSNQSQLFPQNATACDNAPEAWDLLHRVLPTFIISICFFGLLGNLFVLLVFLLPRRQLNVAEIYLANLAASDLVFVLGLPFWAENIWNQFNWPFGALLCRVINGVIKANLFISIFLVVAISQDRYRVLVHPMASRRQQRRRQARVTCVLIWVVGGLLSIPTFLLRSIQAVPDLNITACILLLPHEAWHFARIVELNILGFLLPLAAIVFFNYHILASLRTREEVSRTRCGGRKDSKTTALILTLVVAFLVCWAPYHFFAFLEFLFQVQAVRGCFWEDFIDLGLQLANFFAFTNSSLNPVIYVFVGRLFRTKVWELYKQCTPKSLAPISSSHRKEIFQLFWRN
Format: cell-based

Ki | SMILES
> 10000 nM | Cc1cc(C)c2cccc(OCc3c(Cl)ccc(S(=O)(=O)NC4(C(=O)N5CCN(CC[N+](C)(C)C)CC5)CCOCC4)c3Cl)c2n1
> 10000 nM | Cc1cc(C)c2cccc(OCc3c(Cl)ccc(S(=O)(=O)NC4(C(=O)N5CCN(C(=O)[C@@H](N)CCCCN(C)C)CC5)CCOCC4)c3Cl)c2n1
> 10000 nM | Cc1cc(C)c2cccc(OCc3c(Cl)ccc(S(=O)(=O)NC4(C(=O)N5CCN(CCC[N+](C)(C)C)CC5)CCOCC4)c3Cl)c2n1
> 10000 nM | Cc1cc(C)c2cccc(OCc3c(Cl)ccc(S(=O)(=O)NC4(C(=O)N5CCN(C(=O)[C@@H](N)CCC[N+](C)(C)C)CC5)CCOCC4)c3Cl)c2n1 [FASITIBANT]
> 10000 nM | Cc1cc(C)c2cccc(OCc3c(Cl)ccc(S(=O)(=O)NC4(C(=O)N5CCN(CCCCCC[N+](C)(C)C)CC5)CCOCC4)c3Cl)c2n1
> 10000 nM | Cc1cc(C)c2cccc(OCc3c(Cl)ccc(S(=O)(=O)NC4(C(=O)N5CCN(C(=O)[C@@H](N)CCCCN)CC5)CCOCC4)c3Cl)c2n1
> 10000 nM | Cc1cc(C)c2cccc(OCc3c(Cl)ccc(S(=O)(=O)NC4(C(=O)N5CCN(C(=O)[C@@H](N)CCCNC(=N)N)CC5)CCOCC4)c3Cl)c2n1
> 10000 nM | Cc1cc(C)c2cccc(OCc3c(Cl)ccc(S(=O)(=O)NC4(C(=O)N5CCN(C(=O)[C@@H](N)CCCC[N+](C)(C)C)CC5)CCOCC4)c3Cl)c2n1
> 10000 nM | Cc1cc(C)c2cccc(OCc3c(Cl)ccc(S(=O)(=O)NC4(C(=O)N5CCN(C(=O)CCCCCC[N+](C)(C)C)CC5)CCOCC4)c3Cl)c2n1
> 10000 nM | Cc1cc(C)c2cccc(OCc3c(Cl)ccc(S(=O)(=O)NC4(C(=O)N5CC[N+]6(CC5)CC[N+](C)(C)CC6)CCOCC4)c3Cl)c2n1
> 10000 nM | Cc1cc(C)c2cccc(OCc3c(Cl)ccc(S(=O)(=O)NC4(C(=O)N5CCN(C(=O)CCCCN)CC5)CCOCC4)c3Cl)c2n1
> 10000 nM | Cc1cc(C)c2cccc(OCc3c(Cl)ccc(S(=O)(=O)NC4(C(=O)N5CCN(C(=O)[C@@H](N)CCCN)CC5)CCOCC4)c3Cl)c2n1
> 10000 nM | Cc1cc(C)c2cccc(OCc3c(Cl)ccc(S(=O)(=O)NC4(C(=O)N5CCC(CNCC[N+](C)(C)C)CC5)CCOCC4)c3Cl)c2n1
> 10000 nM | Cc1cc(C)c2cccc(OCc3c(Cl)ccc(S(=O)(=O)NC4(C(=O)N5CCN(C(=O)[C@@H](N)CCCN(C)C)CC5)CCOCC4)c3Cl)c2n1
> 10000 nM | Cc1cc(C)c2cccc(OCc3c(Cl)ccc(S(=O)(=O)NC4(C(=O)N5CCC(C[N+](C)(C)C)CC5)CCOCC4)c3Cl)c2n1
> 10000 nM | Cc1cc(C)c2cccc(OCc3c(Cl)ccc(S(=O)(=O)NC4(C(=O)N5CCN(C(=O)[C@@H](N)CCCCNC(=N)N)CC5)CCOCC4)c3Cl)c2n1
> 10000 nM | Cc1cc(C)c2cccc(OCc3c(Cl)ccc(S(=O)(=O)NC4(C(=O)N5CC[N+](C)(CCCC[N+](C)(C)C)CC5)CCOCC4)c3Cl)c2n1

The compounds below were run against T1, B2 bradykinin receptor (assay: Displacement of [3H]-Bradykinin from human bradykinin B2 receptor expressed in CHO cells membrane after 60 mins by scintillation counting). Settings: not given.
Format: cell membranes

Ki | SMILES
0.794 nM | Cc1cc(C)c2cccc(OCc3c(Cl)ccc(S(=O)(=O)NC4(C(=O)N5CCN(CC[N+](C)(C)C)CC5)CCOCC4)c3Cl)c2n1
0.0631 nM | Cc1cc(C)c2cccc(OCc3c(Cl)ccc(S(=O)(=O)NC4(C(=O)N5CCN(C(=O)[C@@H](N)CCCCN(C)C)CC5)CCOCC4)c3Cl)c2n1
0.316 nM | Cc1cc(C)c2cccc(OCc3c(Cl)ccc(S(=O)(=O)NC4(C(=O)N5CCN(CCC[N+](C)(C)C)CC5)CCOCC4)c3Cl)c2n1
0.0631 nM | Cc1cc(C)c2cccc(OCc3c(Cl)ccc(S(=O)(=O)NC4(C(=O)N5CCN(CCCCCC[N+](C)(C)C)CC5)CCOCC4)c3Cl)c2n1
0.1 nM | Cc1cc(C)c2cccc(OCc3c(Cl)ccc(S(=O)(=O)NC4(C(=O)N5CCN(C(=O)[C@@H](N)CCCCN)CC5)CCOCC4)c3Cl)c2n1
0.126 nM | Cc1cc(C)c2cccc(OCc3c(Cl)ccc(S(=O)(=O)NC4(C(=O)N5CCN(C(=O)[C@@H](N)CCCNC(=N)N)CC5)CCOCC4)c3Cl)c2n1
0.251 nM | Cc1cc(C)c2cccc(OCc3c(Cl)ccc(S(=O)(=O)NC4(C(=O)N5CCN(C(=O)[C@@H](N)CCCC[N+](C)(C)C)CC5)CCOCC4)c3Cl)c2n1
0.2 nM | Cc1cc(C)c2cccc(OCc3c(Cl)ccc(S(=O)(=O)NC4(C(=O)N5CCN(C(=O)CCCCCC[N+](C)(C)C)CC5)CCOCC4)c3Cl)c2n1
0.251 nM | Cc1cc(C)c2cccc(OCc3c(Cl)ccc(S(=O)(=O)NC4(C(=O)N5CC[N+]6(CC5)CC[N+](C)(C)CC6)CCOCC4)c3Cl)c2n1
0.0794 nM | Cc1cc(C)c2cccc(OCc3c(Cl)ccc(S(=O)(=O)NC4(C(=O)N5CCN(C(=O)CCCCN)CC5)CCOCC4)c3Cl)c2n1
0.0501 nM | Cc1cc(C)c2cccc(OCc3c(Cl)ccc(S(=O)(=O)NC4(C(=O)N5CCN(C(=O)[C@@H](N)CCCN)CC5)CCOCC4)c3Cl)c2n1
0.2 nM | Cc1cc(C)c2cccc(OCc3c(Cl)ccc(S(=O)(=O)NC4(C(=O)N5CCC(CNCC[N+](C)(C)C)CC5)CCOCC4)c3Cl)c2n1
0.0501 nM | Cc1cc(C)c2cccc(OCc3c(Cl)ccc(S(=O)(=O)NC4(C(=O)N5CCN(C(=O)[C@@H](N)CCCN(C)C)CC5)CCOCC4)c3Cl)c2n1
0.398 nM | Cc1cc(C)c2cccc(OCc3c(Cl)ccc(S(=O)(=O)NC4(C(=O)N5CCC(C[N+](C)(C)C)CC5)CCOCC4)c3Cl)c2n1
0.0631 nM | Cc1cc(C)c2cccc(OCc3c(Cl)ccc(S(=O)(=O)NC4(C(=O)N5CCN(C(=O)[C@@H](N)CCCCNC(=N)N)CC5)CCOCC4)c3Cl)c2n1
0.0794 nM | Cc1cc(C)c2cccc(OCc3c(Cl)ccc(S(=O)(=O)NC4(C(=O)N5CC[N+](C)(CCCC[N+](C)(C)C)CC5)CCOCC4)c3Cl)c2n1

The compounds below were run on Cavia porcellus (assay: Inhibition of bradykinin-induced bronchoconstriction in anesthetized Dunkin-Hartley guinea pig at […], it 5 mins prior bradykinin-induction for every 30 mins up to 210 mins). Settings: not given.
Format: functional, organism-based
Method in brief: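 Anaesthetized male Dunkin Hartley guinea pigs, 350–400 g. Compound given intratracheally, then repeated iv BK challenges (10 nmol/kg) with bronchoconstriction recorded.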

SMILES | inhibition
Cc1cc(C)c2cccc(OCc3c(Cl)ccc(S(=O)(=O)NC4(C(=O)N5CCN(C(=O)[C@@H](N)CCC[N+](C)(C)C)CC5)CCOCC4)c3Cl)c2n1 [FASITIBANT] | Active
